Assay results taken from ChEMBL document CHEMBL1122088, “Synthesis of analogues of the carboxyl protease inhibitor pepstatin. Effect of structure in subsite P3 on inhibition of pepsin” (J Med Chem, 1982).
Calls of active or inactive are those of the source. The rule behind the calls is not given here. Square brackets hold non-standard residues; d marks the D form. Peptide text beside a SMILES is read from it. * marks the point of attachment. Sta = CC(C)C[C@H](N)[C@@H](O)CC(=O)O; Isovaleryl = CC(C)CC(=O)*; NHIsopentyl = CC(C)CCN*

molecular target: Pepsin A (Sus scrofa) (UniProt P00791); test: The compound was tested for time dependent inhibition against carboxyl protease (pepsin); No inhibition
Sequence (P00791 60-385 limits assumed): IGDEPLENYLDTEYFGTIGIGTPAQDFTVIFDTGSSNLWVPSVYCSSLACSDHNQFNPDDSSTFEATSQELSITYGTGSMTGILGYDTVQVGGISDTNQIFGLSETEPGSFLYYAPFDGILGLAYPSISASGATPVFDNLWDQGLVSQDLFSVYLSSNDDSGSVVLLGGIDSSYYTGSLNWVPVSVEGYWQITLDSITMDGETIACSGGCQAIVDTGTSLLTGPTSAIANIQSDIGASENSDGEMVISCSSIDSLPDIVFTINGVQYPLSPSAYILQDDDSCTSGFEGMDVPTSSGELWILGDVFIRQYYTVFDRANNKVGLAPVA

Row | TDI | SMILES
1 | inactive | CC(C)CCNC(=O)[C@H](C)NC(=O)C[C@H](O)[C@H](CC(C)C)NC(=O)[C@@H](NC(=O)OC(C)C)C(C)C
2 | inactive | CC(C)CCNC(=O)[C@H](C)NC(=O)C[C@H](O)[C@H](CC(C)C)NC(=O)[C@@H](NC(=O)CC(C)(C)C)C(C)C
3 | inactive | CC(C)CCNC(=O)[C@H](C)NC(=O)C[C@H](O)[C@H](CC(C)C)NC(=O)[C@@H](NC(=O)OC(C)(C)C)C(C)C

molecular target: Pepsin A (Sus scrofa) (UniProt P00791); test: The compound was tested for time dependent inhibition against carboxyl protease (pepsin); Yes

Row | SMILES | TDI
4 | CCC(CC)C(=O)N[C@H](C(=O)N[C@@H](CC(C)C)[C@@H](O)CC(=O)N[C@@H](C)C(=O)NCCC(C)C)C(C)C | Active
5 | CCC(C)C(=O)N[C@H](C(=O)N[C@@H](CC(C)C)[C@@H](O)CC(=O)N[C@@H](C)C(=O)NCCC(C)C)C(C)C (stereo not given in full) | Active
6 | CC(C)CCNC(=O)[C@H](C)NC(=O)C[C@H](O)[C@H](CC(C)C)NC(=O)[C@@H](NC(=O)[C@H](NC(=O)OC(C)(C)C)C(C)C)C(C)C | Active
7 | CC(C)CCNC(=O)[C@H](C)NC(=O)C[C@H](O)[C@H](CC(C)C)NC(=O)[C@@H](NC(=O)[C@@H](NC(=O)OC(C)(C)C)C(C)C)C(C)C | Active
8 | CC(C)CCNC(=O)[C@H](C)NC(=O)C[C@H](O)[C@H](CC(C)C)NC(=O)[C@@H](NC(=O)[C@@H](NC(=O)CC(C)C)C(C)C)C(C)C (Isovaleryl-VV[Sta]A-NHIsopentyl) | Active

The next lines start with the values.

Row | TDI | SMILES
9 | Active | CC(C)CCNC(=O)[C@H](C)NC(=O)C[C@H](O)[C@H](CC(C)C)NC(=O)[C@@H](NC(=O)C(C)C)C(C)C
10 | Active | CC(C)CCNC(=O)[C@H](C)NC(=O)C[C@H](O)[C@H](CC(C)C)NC(=O)[C@@H](NC(=O)CC(C)C)C(C)C

molecular target: Pepsin A (Sus scrofa, UniProt P00791); test: The compound was tested for inhibition of carboxyl protease (pepsin) inhibition
Outline: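 Porcine pepsin was assayed spectrophotometrically with the heptapeptide substrate Phe-Gly-His-Phe(NO2)-Phe-Ala-Phe-OMe (Km 4.0×10^-5 M). Fractional velocity (Vi/V0) was plotted against inhibitor concentration to obtain IC50. IC50 was converted to Ki with Cha's equation, Ki = (IC50 − Et/2)(1 + S/Km)^-1, using total enzyme and substrate concentrations. Time-dependent inhibitors were preincubated with enzyme for 10 min, and steady-state velocities were used.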

Sequence of Pepsin A (P00791 whole entry): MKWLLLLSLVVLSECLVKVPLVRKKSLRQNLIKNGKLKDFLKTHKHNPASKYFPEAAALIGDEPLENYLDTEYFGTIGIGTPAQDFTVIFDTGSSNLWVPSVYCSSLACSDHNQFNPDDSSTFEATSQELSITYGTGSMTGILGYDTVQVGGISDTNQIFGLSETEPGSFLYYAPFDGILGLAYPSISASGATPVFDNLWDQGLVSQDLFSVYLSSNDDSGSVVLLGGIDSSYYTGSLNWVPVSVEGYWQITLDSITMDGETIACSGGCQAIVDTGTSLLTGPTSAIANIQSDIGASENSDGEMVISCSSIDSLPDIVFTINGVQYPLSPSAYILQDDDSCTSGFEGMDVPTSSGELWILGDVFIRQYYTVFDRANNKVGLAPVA

Row | SMILES | Ki
11 | CC(C)CCNC(=O)[C@H](C)NC(=O)C[C@H](O)[C@H](CC(C)C)NC(=O)[C@@H](NC(=O)OC(C)C)C(C)C | 8.6 nM
12 | CCC(CC)C(=O)N[C@H](C(=O)N[C@@H](CC(C)C)[C@@H](O)CC(=O)N[C@@H](C)C(=O)NCCC(C)C)C(C)C | 0.18 nM
13 | CCC(C)C(=O)N[C@H](C(=O)N[C@@H](CC(C)C)[C@@H](O)CC(=O)N[C@@H](C)C(=O)NCCC(C)C)C(C)C (stereo not given in full) | 0.31 nM
14 | CC(C)CCNC(=O)[C@H](C)NC(=O)C[C@H](O)[C@H](CC(C)C)NC(=O)[C@@H](NC(=O)[C@H](NC(=O)OC(C)(C)C)C(C)C)C(C)C | 11 nM
15 | CC(C)CCNC(=O)[C@H](C)NC(=O)C[C@H](O)[C@H](CC(C)C)NC(=O)[C@@H](NC(=O)[C@@H](NC(=O)OC(C)(C)C)C(C)C)C(C)C | ~6 nM
16 | CC(C)CCNC(=O)[C@H](C)NC(=O)C[C@H](O)[C@H](CC(C)C)NC(=O)[C@@H](NC(=O)[C@@H](NC(=O)CC(C)C)C(C)C)C(C)C (Isovaleryl-VV[Sta]A-NHIsopentyl) | ~0.1 nM

The next lines start with the values.

Row | Ki | SMILES
17 | 1.6 nM | CC(C)CCNC(=O)[C@H](C)NC(=O)C[C@H](O)[C@H](CC(C)C)NC(=O)[C@@H](NC(=O)C(C)C)C(C)C
18 | 2.9 nM | CC(C)CCNC(=O)[C@H](C)NC(=O)C[C@H](O)[C@H](CC(C)C)NC(=O)[C@@H](NC(=O)CC(C)C)C(C)C
19 | 7.5 nM | CC(C)CCNC(=O)[C@H](C)NC(=O)C[C@H](O)[C@H](CC(C)C)NC(=O)[C@@H](NC(=O)CC(C)(C)C)C(C)C
20 | 170 nM | CC(C)CCNC(=O)[C@H](C)NC(=O)C[C@H](O)[C@H](CC(C)C)NC(=O)[C@@H](NC(=O)OC(C)(C)C)C(C)C
